Like-named read-outs stand apart in the source and are kept apart here.
How the values were obtained:
[1] = In vitro Caco-2 permeability; format: in vitro ADME; details: human
[2] = format: in vivo, human; details: for CL/F / Fe0‐12h (fraction excreted in urine) / Accumulation ratio (based on AUCτ): geometric mean (geometric CV%); for Tmax: human, plasma, oral, range
[3] = Plasma and urine pharmacokinetics, part I SAD study; format: in vivo, human; details: for CL/F / Fe0‐72h (fraction excreted in urine): geometric mean (geometric CV%)
Procedure, shortened: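 Healthy adults randomized 6:2 to oral test compound or placebo (n = 8/cohort), fasted ≥10 h, no food ≥4 h postdose. Solution given as 150 mL in diluted Ora-Sweet plus 90 mL water rinse. Plasma sampled predose to 72 h. UHPLC-MS/MS with deuterated internal standard; plasma 2.5–1000 μg/L (LLOQ 2.5), urine 2–800 μg/L (LLOQ 2.0). Noncompartmental analysis; power-model ln-regression of Cmax/AUC on dose, slope with 90% CI.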

[4] = Metabolite profile in liver microsomes; format: in vitro ADME
[5] = MAD day 1, single 100 mg tablet
[6] = MAD day 1, single 200 mg tablet
[7] = MAD day 14, 50 mg tablet b.i.d.
[8] = MAD day 14, 100 mg tablet b.i.d.
[9] = MAD day 14, 200 mg tablet b.i.d.

## O[C@H]1CCCN[C@@H]1CCCn1cnc2c(Cl)c(Cl)ccc21 [Bersiporocin]
[1]
  Papp: 7.67 ± 1.06 ×10⁻⁶ cm/s
[2]; MAD
  dose adjusted plasma exposure, CYP2D6 poor metabolizer compared to the median value in other phenotypes: six‐ to nine‐fold higher
[2]; MAD day 1, single 25 mg tablet
  CL/F: 175.57 (70.55) L/h
  Fe0‐12h (fraction excreted in urine): 6.23 (44.75) %
[2]; MAD day 1, single 50 mg tablet
  CL/F: 292.89 (26.44) L/h
  Fe0‐12h (fraction excreted in urine): 6.09 (95.30) %
[2]; [5]
  CL/F: 261.98 (49.54) L/h
  Fe0‐12h (fraction excreted in urine): 8.20 (27.21) %
[2]; [6]
  CL/F: 266.78 (18.62) L/h
  Fe0‐12h (fraction excreted in urine): 8.44 (50.39) %
[2]; MAD day 14, 25 mg tablet b.i.d.
  Accumulation ratio (based on AUCτ): 1.94 (26.34)
[2]; [7]
  Accumulation ratio (based on AUCτ): 2.33 (31.42)
  Fe0‐12h (fraction excreted in urine): 6.09 (95.30) %
[2]; [8]
  Accumulation ratio (based on AUCτ): 1.88 (35.07)
  Fe0‐12h (fraction excreted in urine): 8.20 (27.21) %
[2]; [9]
  Accumulation ratio (based on AUCτ): 3.75 (36.01)
  Fe0‐12h (fraction excreted in urine): 8.44 (50.39) %
[2]; MAD, 100 to 200 mg dose group
  increase of AUC: more than four‐folds
[2]; MAD, enteric coated tablet, after single and multiple doses
  dose dependence of plasma concentration: dose‐proportional manner
[2]; MAD, enteric coated tablet, first Helmert contrast with p > 0.05
  time to steady‐state of plasma concentration: 2 days
[2]; median T max after a single dose, MAD, single dose
  Tmax: 2.5 to 6 h
[2]; median T max,ss, MAD, multiple doses
  Tmax: 2 to 6 h
[3]; SAD single 100 mg capsule
  CL/F: 156.48 (58.10) L/h
  Fe0‐72h (fraction excreted in urine): 10.01 (45.08) %
[3]; SAD single 100 mg solution
  CL/F: 340.72 (48.72) L/h
  Fe0‐72h (fraction excreted in urine): 7.59 (32.47) %
[3]; SAD single 300 mg capsule
  CL/F: 196.59 (47.06) L/h
  Fe0‐72h (fraction excreted in urine): 7.42 (43.31) %
[3]; SAD single 500 mg tablet
  CL/F: 213.75 (53.27) L/h
  Fe0‐72h (fraction excreted in urine): 42.18 (180.78) %
[3]; SAD single 600 mg capsule
  CL/F: 312.07 (222.08) L/h
  Fe0‐72h (fraction excreted in urine): 3.09 (341.55) %
[3]; human, plasma, oral, t 1/2, range, SAD, enteric coated capsule
  half-life: 6.91 to 9.9 h
[3]; single dose of enteric coated capsule
  dose dependence of plasma concentration: dose‐proportional manner
[3]; urine PK data from SAD or MAD
  role of renal elimination: renal elimination was not the major clearance pathway
[4]
  number of metabolites identified: 21

— PMC10339703 (Clinical and Translational Science, 2023)
